Results reported in ChEMBL document CHEMBL3797202, “Novel Oxindole Sulfonamides and Sulfamides: EPZ031686, the First Orally Bioavailable Small Molecule SMYD3 Inhibitor” (ACS Med Chem Lett, 2016).

How the values were obtained:
[1] = molecular target: Histone-lysine N-methyltransferase SETDB1 (Homo sapiens) (UniProt Q15047); assay: Inhibition of SETDB1 (unknown origin) at 10 uM relative to control
[2] = Intrinsic clearance in CD1 mouse liver microsomes at 1 uM incubated for 5 to 45 mins by LC-MS/MS analysis in presence of NADPH; assay type: ADME; conditions: read-out: CLH
How it was run: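 Mouse liver microsomal incubations; clearance scaled from microsomal data and reported as a mean value.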

[3] = molecular target: T1, Protein arginine N-methyltransferase 7 (Homo sapiens) (UniProt Q9NVM4); assay: Inhibition of PRMT7 (unknown origin) at 10 uM relative to control
T1 sequence (whole entry): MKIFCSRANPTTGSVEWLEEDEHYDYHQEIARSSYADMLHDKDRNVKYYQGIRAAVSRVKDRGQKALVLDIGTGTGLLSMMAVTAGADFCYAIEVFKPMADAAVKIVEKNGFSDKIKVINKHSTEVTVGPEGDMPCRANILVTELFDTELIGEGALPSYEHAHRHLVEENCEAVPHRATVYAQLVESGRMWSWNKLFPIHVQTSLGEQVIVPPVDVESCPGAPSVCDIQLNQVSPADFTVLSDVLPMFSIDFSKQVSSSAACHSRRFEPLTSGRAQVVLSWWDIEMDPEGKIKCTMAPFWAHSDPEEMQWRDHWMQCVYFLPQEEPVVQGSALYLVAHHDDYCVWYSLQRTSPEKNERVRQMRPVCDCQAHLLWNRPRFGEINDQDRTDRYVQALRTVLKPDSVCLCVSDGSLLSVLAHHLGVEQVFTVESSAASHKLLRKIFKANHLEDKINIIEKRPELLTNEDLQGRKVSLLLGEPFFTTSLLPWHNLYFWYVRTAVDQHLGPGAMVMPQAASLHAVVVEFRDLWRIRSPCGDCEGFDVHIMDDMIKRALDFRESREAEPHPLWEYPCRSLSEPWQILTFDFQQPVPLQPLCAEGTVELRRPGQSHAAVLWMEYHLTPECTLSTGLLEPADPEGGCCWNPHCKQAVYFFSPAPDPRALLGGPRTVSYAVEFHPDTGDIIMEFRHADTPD

[4] = molecular target: T2, Histone-lysine N-methyltransferase EHMT1 (Homo sapiens) (UniProt Q9H9B1); assay: Inhibition of EHMT1 (unknown origin) at 10 uM relative to control
T2 sequence (whole entry): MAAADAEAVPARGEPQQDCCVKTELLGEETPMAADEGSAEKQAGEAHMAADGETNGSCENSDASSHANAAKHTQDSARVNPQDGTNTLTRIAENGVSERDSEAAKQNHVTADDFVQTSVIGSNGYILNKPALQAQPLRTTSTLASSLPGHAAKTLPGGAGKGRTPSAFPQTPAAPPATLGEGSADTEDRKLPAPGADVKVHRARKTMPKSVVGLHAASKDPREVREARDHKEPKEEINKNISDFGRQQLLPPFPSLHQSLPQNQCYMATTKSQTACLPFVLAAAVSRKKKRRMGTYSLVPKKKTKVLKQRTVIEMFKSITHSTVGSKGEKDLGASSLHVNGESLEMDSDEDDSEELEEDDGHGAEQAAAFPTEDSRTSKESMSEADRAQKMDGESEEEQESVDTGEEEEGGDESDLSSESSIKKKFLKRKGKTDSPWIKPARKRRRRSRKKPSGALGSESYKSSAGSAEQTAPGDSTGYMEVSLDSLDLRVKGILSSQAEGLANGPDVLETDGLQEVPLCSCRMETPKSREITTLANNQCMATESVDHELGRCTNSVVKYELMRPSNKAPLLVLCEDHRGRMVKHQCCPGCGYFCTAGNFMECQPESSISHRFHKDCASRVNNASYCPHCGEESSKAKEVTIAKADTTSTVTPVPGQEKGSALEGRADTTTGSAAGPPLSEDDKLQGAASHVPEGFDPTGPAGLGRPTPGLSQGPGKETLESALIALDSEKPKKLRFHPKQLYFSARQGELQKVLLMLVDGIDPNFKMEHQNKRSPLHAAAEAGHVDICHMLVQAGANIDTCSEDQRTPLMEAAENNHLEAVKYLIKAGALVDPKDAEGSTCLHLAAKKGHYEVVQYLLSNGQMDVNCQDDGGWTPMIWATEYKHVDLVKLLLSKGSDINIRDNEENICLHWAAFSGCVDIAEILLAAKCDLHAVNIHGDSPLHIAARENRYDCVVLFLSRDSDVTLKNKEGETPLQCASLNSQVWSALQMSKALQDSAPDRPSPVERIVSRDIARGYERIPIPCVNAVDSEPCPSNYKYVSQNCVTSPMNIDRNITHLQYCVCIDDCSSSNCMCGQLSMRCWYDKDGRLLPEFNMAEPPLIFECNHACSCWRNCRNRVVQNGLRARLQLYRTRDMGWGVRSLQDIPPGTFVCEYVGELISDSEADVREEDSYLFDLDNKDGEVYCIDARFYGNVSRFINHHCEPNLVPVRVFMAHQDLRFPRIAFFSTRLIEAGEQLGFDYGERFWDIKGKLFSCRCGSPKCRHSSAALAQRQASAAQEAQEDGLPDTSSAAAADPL

[5] = Fraction unbound in CD1 mouse plasma at 1 uM incubated for 16 hrs by LC-MS/MS based equilibrium dialysis method; assay type: ADME, cell-free

Compound | inhibition [1] | CLint scaled at 1 µM [2] | inhibition [3] | inhibition [4] | fraction unbound at 16 h, 1 µM [5]
O=C1Cc2cc(C(=O)N[C@H]3C[C@H]4CC[C@@H](C3)N4S(=O)(=O)CC3CCN(CCCC(F)(F)F)CC3)c(Cl)cc2N1 | < 30% | 24 mL/min/kg | < 30% | < 30% | 0.53
O=C1Cc2cc(C(=O)N[C@H]3C[C@H]4CC[C@@H](C3)N4S(=O)(=O)N3CCC(NCc4ccccc4)CC3)c(Cl)cc2N1 | < 30% | 34 mL/min/kg | < 30% | < 30% | 0.32
